Test results published in ChEMBL document CHEMBL3808334, “Synthesis and in vitro evaluation of novel triazine analogues as anticancer agents and their interaction studies with bovine serum albumin” (Eur J Med Chem, 2016).

Tests used:
Format in all cases: functional
[1] = Growth inhibition of human MOLT4 cells assessed as cell growth at 10 uM incubated for 48 hrs by sulforhodamine B assay; conditions: MOLT-4, 48 h, read-out: Activity
[2] = Growth inhibition of human UO31 cells assessed as cell growth at 10^-7 M incubated for 48 hrs by sulforhodamine B assay; conditions: UO-31, 48 h, read-out: Activity
K562 = experiment: Growth inhibition of human K562 cells assessed as cell growth at 10^-4 M incubated for 48 hrs by sulforhodamine B assay; conditions: K562, 48 h, read-out: Activity
NCI-H460 = experiment: Growth inhibition of human NCI-H460 cells assessed as cell growth at 10^-5 M incubated for 48 hrs by sulforhodamine B assay; conditions: NCI-H460, 48 h, read-out: Activity
[3] = Growth inhibition of human HL-60(TB) cells assessed as cell growth at 10^-6 M incubated for 48 hrs by sulforhodamine B assay; conditions: HL-60, 48 h, read-out: Activity
Summary of the method: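 Cells plated at 5,000–40,000/well according to doubling time and preincubated 24 h at 37 °C, 5% CO₂, with time-zero plates TCA-fixed. Drugs were kept as DMSO concentrates at 400× the top concentration and diluted in medium with 50 µg/ml gentamicin. Five 10-fold or ½-log dilutions were run for 48 h, followed by SRB staining and A515. Percent growth = (Ti−Tz)/(C−Tz)×100, or (Ti−Tz)/Tz×100 when Ti<Tz.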

[4] = Growth inhibition of human Hs 578T cells assessed as cell growth at 10^-6 M incubated for 48 hrs by sulforhodamine B assay; conditions: read-out: Activity
MDA-MB-231 [5] = experiment: Growth inhibition of human MDA-MB-231 cells assessed as cell growth at 10^-6 M incubated for 48 hrs by sulforhodamine B assay; conditions: MDA-MB-231, 48 h, read-out: Activity
NCI-H226 = experiment: Growth inhibition of human NCI-H226 cells assessed as cell growth at 10^-5 M incubated for 48 hrs by sulforhodamine B assay; conditions: NCI-H226, 48 h, read-out: Activity
NCI/ADR-RES = experiment: Growth inhibition of human NCI/ADR-RES cells incubated for 48 hrs by sulforhodamine B assay
Summary of the method: (§1)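 Cells were plated at 5,000–40,000 per well according to doubling time and preincubated 24 h at 37 °C in 5% CO2; time-zero plates were then TCA-fixed. Five concentrations (10-fold or ½-log dilutions, DMSO stock) were incubated 48 h. Cells were TCA-fixed, stained with 0.4% SRB and read at 515 nm. GI50 was taken where [(Ti−Tz)/(C−Tz)]×100 = 50.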

[6] = Growth inhibition of human SF268 cells assessed as cell growth at 10 uM incubated for 48 hrs by sulforhodamine B assay; conditions: SF-268, 48 h, read-out: Activity
[7] = Growth inhibition of human LOXIMVI cells assessed as cell growth at 10 uM incubated for 48 hrs by sulforhodamine B assay; conditions: LOX IMVI, read-out: Activity
[8] = Growth inhibition of human SKOV3 cells incubated for 48 hrs by sulforhodamine B assay; conditions: SK-OV-3, 48 h; summary of the method: as §1
[9] = Growth inhibition of human RXF393 cells assessed as cell growth at 10^-4 M incubated for 48 hrs by sulforhodamine B assay; conditions: RXF 393, 48 h, read-out: Activity
MDA-MB-231 [10] = experiment: Growth inhibition of human MDA-MB-231 cells incubated for 48 hrs by sulforhodamine B assay; conditions: MDA-MB-231, 48 h; summary of the method: as §1
[11] = Growth inhibition of human HCT116 cells assessed as cell growth at 10^-5 M incubated for 48 hrs by sulforhodamine B assay; conditions: HCT-116, 48 h, read-out: Activity
Summary of the method: (§2)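 Cells seeded at 5,000–40,000/well according to doubling time and preincubated 24 h at 37 °C, 5% CO2. Time-zero plates were TCA-fixed. DMSO concentrate was diluted in medium with 50 µg/ml gentamicin to give five concentrations (10-fold or ½ log steps), then exposed 48 h. Cells were TCA-fixed, stained with 0.4% SRB and read at 515 nm. Percent growth was taken against time-zero and control; GI50, TGI and LC50 derived.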

[12] = Growth inhibition of human leukemia cells incubated for 48 hrs by sulforhodamine B assay; conditions: Leukemia cell; for CC50: read-out: LC50 (the source's name)
MDA-MB-468 = experiment: Growth inhibition of human MDA-MB-468 cells incubated for 48 hrs by sulforhodamine B assay; conditions: MDA-MB-468, 48 h; summary of the method: as §1
[13] = Growth inhibition of human Caki1 cells assessed as cell growth at 10^-7 M incubated for 48 hrs by sulforhodamine B assay; conditions: CAKI-1, 48 h, read-out: Activity; summary of the method: as §2
[14] = Growth inhibition of human RXF393 cells assessed as cell growth at 10^-7 M incubated for 48 hrs by sulforhodamine B assay; conditions: RXF 393, 48 h, read-out: Activity
[15] = Growth inhibition of human BT549 cells incubated for 48 hrs by sulforhodamine B assay; conditions: BT-549, 48 h
Summary of the method: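 Five-dose assay: five concentrations from 10-fold or ½-log serial dilutions. Cells are plated at 5,000–40,000 per well according to doubling time, grown 24 h, then exposed 48 h at 37 °C, 5% CO₂. Fixed with cold 50% TCA (final addition) for 60 min at 4 °C and stained with 0.4% SRB in 1% acetic acid. Bound dye is solubilized in 10 mM Tris base and read at 515 nm. GI₅₀ is where [(Ti−Tz)/(C−Tz)]×100 = 50, with a time-zero plate as Tz.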

[16] = Growth inhibition of human SNB19 cells assessed as cell growth at 10^-6 M incubated for 48 hrs by sulforhodamine B assay; conditions: SNB-19, 48 h, read-out: Activity
[17] = Growth inhibition of human SNB19 cells assessed as cell growth at 10^-7 M incubated for 48 hrs by sulforhodamine B assay; conditions: SNB-19, 48 h, read-out: Activity
[18] = Growth inhibition of human HCC2998 cells assessed as cell growth at 10^-5 M incubated for 48 hrs by sulforhodamine B assay; conditions: HCC 2998, 48 h, read-out: Activity; summary of the method: as §2
[19] = Growth inhibition of human Hs 578T cells assessed as cell growth at 10^-8 M incubated for 48 hrs by sulforhodamine B assay; conditions: read-out: Activity
[20] = read-out: LC50 (the source's name)
[21] = read-out: pLC50 (the source's name) (converted)

c1ccc(-c2nc(Nc3ccc(-c4nc5ccccc5[nH]4)cc3)nc(N3CCOCC3)n2)cc1
growth at 10 µM [1]: -37.8% | growth at 0.1 µM [2]: 82% | growth at 100 µM (K562): -55% | growth at 10 µM (NCI-H460): -70% | growth at 1 µM [3]: -7% | growth at 1 µM [4]: 78% | growth at 1 µM (MDA-MB-231 [5]): 63% | growth at 10 µM (NCI-H226): -60% | GI50 (NCI/ADR-RES; read-out: GI50): 1.93 µM | CC50 (NCI/ADR-RES; [20]): > 100 µM | TGI (NCI/ADR-RES; read-out: TGI): 5.53 µM | GI50 (NCI/ADR-RES; read-out: pGI50 (converted)): 1.95 µM | CC50 (NCI/ADR-RES; [21]): > 100 µM | TGI (NCI/ADR-RES; read-out: pTGI (converted)): 5.5 µM | growth at 10 µM [6]: -43.4% | growth at 10 µM [7]: -89% | GI50 ([8]; read-out: GI50): 2.11 µM | CC50 [8, 20]: 8.47 µM | TGI ([8]; read-out: TGI): 4.23 µM | GI50 ([8]; read-out: pGI50 (converted)): 2.09 µM | CC50 [8, 21]: 8.51 µM | TGI ([8]; read-out: pTGI (converted)): 4.27 µM | growth at 100 µM [9]: -61% | GI50 (MDA-MB-231 [10]; read-out: GI50): 1.29 µM | CC50 (MDA-MB-231 [10]; [20]): 9.4 µM | TGI (MDA-MB-231 [10]; read-out: TGI): 3.48 µM | GI50 (MDA-MB-231 [10]; read-out: pGI50 (converted)): 1.29 µM | CC50 (MDA-MB-231 [10]; [21]): 9.33 µM | TGI (MDA-MB-231 [10]; read-out: pTGI (converted)): 3.47 µM | growth at 10 µM [11]: -61% | GI50 [12]: 0.57 µM | TGI [12]: 2.17 µM | CC50 [12]: 16.3 µM | GI50 (MDA-MB-468; read-out: GI50): 2.13 µM | CC50 (MDA-MB-468; [20]): 9.03 µM | TGI (MDA-MB-468; read-out: TGI): 4.39 µM | GI50 (MDA-MB-468; read-out: pGI50 (converted)): 2.14 µM | CC50 (MDA-MB-468; [21]): 9.12 µM | TGI (MDA-MB-468; read-out: pTGI (converted)): 4.37 µM | growth at 0.1 µM [13]: 86% | growth at 0.1 µM [14]: 96% | GI50 ([15]; read-out: GI50): 1.98 µM | CC50 [15, 20]: 7.68 µM | TGI ([15]; read-out: TGI): 3.9 µM | GI50 ([15]; read-out: pGI50 (converted)): 2 µM | CC50 [15, 21]: 7.76 µM | TGI ([15]; read-out: pTGI (converted)): 3.89 µM | growth at 1 µM [16]: 92% | growth at 0.1 µM [17]: 95% | growth at 10 µM [18]: -62% | growth at 0.01 µM [19]: 94%

Clc1ccc(-c2nc(Nc3ccc(-c4nc5ccccc5[nH]4)cc3)nc(N3CCOCC3)n2)cc1
growth at 10 µM [1]: -91.6% | growth at 0.1 µM [2]: 92% | growth at 100 µM (K562): -29% | growth at 10 µM (NCI-H460): -73% | growth at 1 µM [3]: -29% | growth at 1 µM [4]: 43% | growth at 1 µM (MDA-MB-231 [5]): -55% | growth at 10 µM (NCI-H226): -55% | GI50 (NCI/ADR-RES; read-out: GI50): 0.631 µM | TGI (NCI/ADR-RES; read-out: TGI): 2.19 µM | GI50 (NCI/ADR-RES; read-out: pGI50 (converted)): 0.631 µM | TGI (NCI/ADR-RES; read-out: pTGI (converted)): 2.19 µM | growth at 10 µM [6]: -82.7% | growth at 10 µM [7]: -93% | GI50 ([8]; read-out: GI50): 1.84 µM | CC50 [8, 20]: 100 µM | TGI ([8]; read-out: TGI): 3.28 µM | GI50 ([8]; read-out: pGI50 (converted)): 1.82 µM | CC50 [8, 21]: 100 µM | TGI ([8]; read-out: pTGI (converted)): 3.31 µM | growth at 100 µM [9]: -30% | GI50 (MDA-MB-231 [10]; read-out: GI50): 0.193 µM | TGI (MDA-MB-231 [10]; read-out: TGI): 0.422 µM | GI50 (MDA-MB-231 [10]; read-out: pGI50 (converted)): 0.195 µM | TGI (MDA-MB-231 [10]; read-out: pTGI (converted)): 0.417 µM | growth at 10 µM [11]: -76% | GI50 [12]: 0.19 µM | TGI [12]: 0.58 µM | CC50 [12]: > 100 µM | GI50 (MDA-MB-468; read-out: GI50): 0.516 µM | TGI (MDA-MB-468; read-out: TGI): 1.82 µM | GI50 (MDA-MB-468; read-out: pGI50 (converted)): 0.513 µM | TGI (MDA-MB-468; read-out: pTGI (converted)): 1.82 µM | growth at 0.1 µM [13]: 93% | growth at 0.1 µM [14]: 106% | GI50 ([15]; read-out: GI50): 1.73 µM | TGI ([15]; read-out: TGI): 3.68 µM | GI50 ([15]; read-out: pGI50 (converted)): 1.74 µM | TGI ([15]; read-out: pTGI (converted)): 3.72 µM | growth at 1 µM [16]: 17% | growth at 0.1 µM [17]: 95% | growth at 10 µM [18]: -57% | growth at 0.01 µM [19]: 90%
